Ten compounds from ChEMBL document CHEMBL1137675, “Convenient one-pot synthesis of novel 2-substituted benzimidazoles, tetrahydrobenzimidazoles and imidazoles and evaluation of their in vitro antibacterial and antifungal activities” (2009) can be followed below.

Values after ≈ are worked out from the molar mass of the structure shown.

For assay [1], the system named is Salmonella typhimurium. The experiment in a line: Antibacterial activity against Salmonella Typhimurium MTCC 98 at 37 degC after 24 hrs by filter paper disk method. Type of assay: functional, Salmonella enterica subsp. enterica serovar Typhimurium. Conditions: for MIC: Salmonella enterica, MTCC 98, 24 h. The method, boiled down:
(§1)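 Compounds were taken from a 1 mg/ml DMSO stock and serially diluted two-fold over a 300 to 18.75 range, then loaded onto sterile 8 mm paper discs. Bacteria were grown overnight in nutrient broth at 37 °C, pelleted, and resuspended in sterile NSS to 10⁵ cfu/ml. About 0.1 ml was spread on NA plates. Plates were incubated 24 h at 37 °C with a solvent control disc, and inhibition zone diameter was read in mm.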

For assay [2], the system named is Bacillus subtilis. The experiment in a line: Antibacterial activity against Bacillus subtilis ATCC 6051 at 37 degC after 24 hrs by filter paper disk method. Type of assay: functional. As to conditions: for MIC: Bacillus subtilis, ATCC 6051, 24 h. The method, boiled down:
as §1

In assay [3] the test system is Staphylococcus aureus. The experiment in a line: Antibacterial activity against Staphylococcus aureus MSSA 22 at 37 degC after 24 hrs by filter paper disk method. Type of assay: functional. Conditions: for MIC: Staphylococcus aureus, MSSA 22, 24 h. The essentials:
as §1

The test system of assay [4] is Escherichia coli. The experiment in a line: Antibacterial activity against Escherichia coli K-12 at 37 degC after 24 hrs by filter paper disk method. The class given is functional. As to conditions: for MIC: Escherichia coli, K-12, 24 h. The essentials:
as §1

The subject of assay [5] is Candida albicans. Put plainly: Antifungal activity against Candida albicans IOA-109 at 37 degC after 18 to 48 hrs. The class given is functional. Conditions: for MIC: Candida albicans, IOA-109.
Assay [6] has as its system Aspergillus niger. The experiment in a line: Antifungal activity against Aspergillus niger at 28 degC after 72 hrs. The class given is functional. Conditions: for MIC: Aspergillus niger, 72 h. The essentials: (§2)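 Filamentous fungi were kept on SDA at 28 °C. Spores from 7-day cultures were suspended in sterile normal saline to about 10⁵ cfu/ml, and about 0.1 ml was spread on SDA plates. Compounds were serially diluted two-fold in DMSO and impregnated on 8 mm discs, with a solvent control disc on each plate. Plates were held at 28 °C for 72 h or more, and inhibition zone diameter was read in mm.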

Assay [7] relates to Trichoderma viride. Put plainly: Antifungal activity against Trichoderma viride at 28 degC after 72 hrs. Conditions: for MIC: Trichoderma viride, 72 h. The class given is functional. The method, boiled down:
as §2

Assay [8] concerns Penicillium sp. The experiment in a line: Antifungal activity against Penicillium sp. at 28 degC after 72 hrs. The class given is functional. Conditions: for MIC: Penicillium sp., 72 h. The method, boiled down: as §2
For assay [9], the system named is Helminthosporium. The experiment in a line: Antifungal activity against Helminthosporium oryzae 2537 ICAR at 28 degC after 72 hrs. The class given is functional. Conditions: for MIC: Helminthosporium, 72 h. The method, boiled down: as §2

For the compound `CCCCCCCC/C=C/CCCCCCCc1ncc[nH]1`, the “diameter of the inhibition zone (DIZ)” value is recorded as 11 mm in assay [1]; 19 mm in [2]; 15 mm in assay [3]; 11 mm in [4]; 18 mm in assay [5]; 12 mm in [6]. Also, the “diameter of the inhibition zone (DIZ)” value is 4 mm in assay [7], 17 mm in assay [8] and 12 mm in assay [9]. For the same compound, the MIC was 75 µg/mL (≈ 246 µM) in assay [1]; 37.5 µg/mL (≈ 123 µM) in [2]; 150 µg/mL (≈ 493 µM) in [3]; 150 µg/mL (≈ 493 µM) in [4]; 75 µg/mL (≈ 246 µM) in assay [5]; 150 µg/mL (≈ 493 µM) in assay [6]. Further, the MIC in assay [7] was 75 µg/mL (≈ 246 µM); in assay [8], 150 µg/mL (≈ 493 µM); in assay [9], 150 µg/mL (≈ 493 µM).

For the compound `CCCCCCCC/C=C/CCCCCCCc1nc2cc([N+](=O)[O-])ccc2[nH]1`, the “diameter of the inhibition zone (DIZ)” value in assay [1] came out at 11 mm; in assay [2] it was 20 mm; in [3], 21 mm; in assay [4], 20 mm; in assay [5], 19 mm; in assay [6], 15 mm. The “diameter of the inhibition zone (DIZ)” value in assay [7] is recorded as 8 mm; in assay [8], 18 mm; in assay [9], 12 mm. Further, the MIC in [1] worked out at 37.5 µg/mL (≈ 93.8 µM); in assay [2], 37.5 µg/mL (≈ 93.8 µM); in [3], 37.5 µg/mL (≈ 93.8 µM); in assay [4], 75 µg/mL (≈ 188 µM); in assay [5], 37.5 µg/mL (≈ 93.8 µM); in assay [6], 37.5 µg/mL (≈ 93.8 µM). The figures for the MIC in assay [7], in assay [8] and in [9] were 37.5 µg/mL (≈ 93.8 µM), 37.5 µg/mL (≈ 93.8 µM) and 75 µg/mL (≈ 188 µM), respectively.

For `CCCCC/C=C\CC[C@H](O)CCCCCCCc1ncc[nH]1`, the “diameter of the inhibition zone (DIZ)” value in assay [1] came to 12 mm; in [2], 19 mm; in assay [3] it was 15 mm; in [4], 12 mm; in assay [5] it was 18 mm; in assay [6], 14 mm. Moreover, the “diameter of the inhibition zone (DIZ)” value in [7] is reported as 6 mm; in assay [8], 19 mm; in assay [9], 12 mm. Also, the MIC came to 75 µg/mL (≈ 234 µM) in [1]; 37.5 µg/mL (≈ 117 µM) in assay [2]; 150 µg/mL (≈ 468 µM) in assay [3]; 150 µg/mL (≈ 468 µM) in [4]; 75 µg/mL (≈ 234 µM) in assay [5]; 150 µg/mL (≈ 468 µM) in assay [6]. The results for the MIC in [7], in [8] and in [9] were 75 µg/mL (≈ 234 µM), 150 µg/mL (≈ 468 µM) and 150 µg/mL (≈ 468 µM), respectively.

Consider `CCCCCC[C@@H](O)C/C=C\CCCCCCCc1nc2ccccc2[nH]1`, for which the “diameter of the inhibition zone (DIZ)” value amounted to 12 mm in [1]; 21 mm in assay [2]; 19 mm in [3]; 17 mm in assay [4]; 19 mm in assay [5]; 16 mm in [6]. The “diameter of the inhibition zone (DIZ)” value stood at 8 mm in [7], 19 mm in [8] and 13 mm in [9]. Moreover, the MIC in assay [1] amounted to 75 µg/mL (≈ 202 µM); in [2] it was 75 µg/mL (≈ 202 µM); in [3], 150 µg/mL (≈ 405 µM); in [4], 150 µg/mL (≈ 405 µM); in assay [5] it was 75 µg/mL (≈ 202 µM); in assay [6] it was 150 µg/mL (≈ 405 µM). For the same compound, the MIC in assay [7] amounted to 75 µg/mL (≈ 202 µM); in [8] it was 75 µg/mL (≈ 202 µM); in assay [9], 150 µg/mL (≈ 405 µM).

Regarding `C=CCCCCCCCCc1nc2cc(Cl)ccc2[nH]1`, the “diameter of the inhibition zone (DIZ)” value in assay [1] is on record as 14 mm; in assay [2], 19 mm; in assay [3] it was 22 mm; in assay [4] it was 20 mm; in assay [5] it was 18 mm; in assay [6] it was 15 mm. Moreover, the entries for the “diameter of the inhibition zone (DIZ)” value in assay [7], in assay [8] and in assay [9] were 10 mm, 19 mm and 15 mm, respectively. Besides, the MIC in assay [1] worked out at 37.5 µg/mL (≈ 129 µM); in assay [2], 75 µg/mL (≈ 258 µM); in assay [3], 37.5 µg/mL (≈ 129 µM); in [4] it was 75 µg/mL (≈ 258 µM); in assay [5], 37.5 µg/mL (≈ 129 µM); in assay [6], 37.5 µg/mL (≈ 129 µM). The MIC in assay [7] is 37.5 µg/mL (≈ 129 µM); in [8], 37.5 µg/mL (≈ 129 µM); in assay [9], 75 µg/mL (≈ 258 µM).

For `CCCCC/C=C\CC[C@H](O)CCCCCCCc1nc2ccccc2[nH]1`, the “diameter of the inhibition zone (DIZ)” value is 12 mm in [1]; 19 mm in assay [2]; 19 mm in [3]; 17 mm in [4]; 18 mm in assay [5]; 14 mm in [6]. In addition, the “diameter of the inhibition zone (DIZ)” value in assay [7] came out at 8 mm; in assay [8], 17 mm; in assay [9], 11 mm. The MIC in [1] came to 75 µg/mL (≈ 202 µM); in [2] it was 75 µg/mL (≈ 202 µM); in [3] it was 150 µg/mL (≈ 405 µM); in assay [4], 150 µg/mL (≈ 405 µM); in assay [5], 75 µg/mL (≈ 202 µM); in [6], 150 µg/mL (≈ 405 µM). The MIC in assay [7] amounted to 75 µg/mL (≈ 202 µM); in [8], 75 µg/mL (≈ 202 µM); in [9], 150 µg/mL (≈ 405 µM).

As to `CCCCCC[C@@H](O)C/C=C\CCCCCCCc1nc2c([nH]1)CCCC2`, the “diameter of the inhibition zone (DIZ)” value was 12 mm in [1]; 19 mm in [2]; 17 mm in [3]; 15 mm in [4]; 17 mm in [5]; 12 mm in assay [6]. The “diameter of the inhibition zone (DIZ)” value amounted to 7 mm in [7], 16 mm in assay [8] and 11 mm in assay [9]. Besides, the minimal inhibitory concentration (MIC) in [1] was found to be 75 µg/mL (≈ 200 µM); in assay [2] it was 75 µg/mL (≈ 200 µM); in assay [3], 75 µg/mL (≈ 200 µM); in assay [4] it was 150 µg/mL (≈ 400 µM); in assay [5] it was 75 µg/mL (≈ 200 µM); in assay [6], 37.5 µg/mL (≈ 100 µM). Further, the results for the MIC in [7], in [8] and in [9] were 37.5 µg/mL (≈ 100 µM), 75 µg/mL (≈ 200 µM) and 150 µg/mL (≈ 400 µM), respectively.

Consider `CCCCCCCC/C=C/CCCCCCCc1nc2cc(Cl)ccc2[nH]1`, for which the “diameter of the inhibition zone (DIZ)” value in assay [1] stood at 15 mm; in assay [2] it was 18 mm; in [3], 20 mm; in [4], 18 mm; in assay [5], 18 mm; in assay [6], 15 mm. The “diameter of the inhibition zone (DIZ)” value is given as 9 mm in [7], 19 mm in [8] and 16 mm in assay [9]. Further, the MIC came out at 37.5 µg/mL (≈ 96.4 µM) in [1]; 75 µg/mL (≈ 193 µM) in assay [2]; 37.5 µg/mL (≈ 96.4 µM) in assay [3]; 75 µg/mL (≈ 193 µM) in assay [4]; 37.5 µg/mL (≈ 96.4 µM) in assay [5]; 37.5 µg/mL (≈ 96.4 µM) in assay [6]. For the same compound, the MIC was found to be 37.5 µg/mL (≈ 96.4 µM) in [7], 37.5 µg/mL (≈ 96.4 µM) in assay [8] and 75 µg/mL (≈ 193 µM) in assay [9].

Take `CCCCCCCC/C=C\CCCCCCCc1nc2ccccc2[nH]1`: the “diameter of the inhibition zone (DIZ)” value in assay [1] came to 14 mm; in assay [2], 21 mm; in [3], 18 mm; in assay [4], 16 mm; in [5], 19 mm; in [6], 16 mm. Further, the “diameter of the inhibition zone (DIZ)” value in [7] was 6 mm; in assay [8] it was 18 mm; in assay [9], 12 mm. Also, the MIC in assay [1] came to 75 µg/mL (≈ 212 µM); in [2], 75 µg/mL (≈ 212 µM); in assay [3] it was 150 µg/mL (≈ 423 µM); in assay [4], 150 µg/mL (≈ 423 µM); in assay [5], 75 µg/mL (≈ 212 µM); in assay [6], 150 µg/mL (≈ 423 µM). In addition, the results for the minimum inhibitory concentration (MIC) in assay [7], in assay [8] and in assay [9] were 75 µg/mL (≈ 212 µM), 75 µg/mL (≈ 212 µM) and 150 µg/mL (≈ 423 µM), respectively.

With `CCCCC/C=C\CC[C@H](O)CCCCCCCc1nc2c([nH]1)CCCC2`, the “diameter of the inhibition zone (DIZ)” value in [1] is listed as 13 mm; in [2] it was 23 mm; in assay [3], 16 mm; in assay [4] it was 16 mm; in assay [5], 19 mm; in [6] it was 12 mm. Besides, the “diameter of the inhibition zone (DIZ)” value in assay [7] is 8 mm; in assay [8], 17 mm; in assay [9], 11 mm. Also, the MIC is 75 µg/mL (≈ 200 µM) in assay [1]; 75 µg/mL (≈ 200 µM) in assay [2]; 75 µg/mL (≈ 200 µM) in assay [3]; 150 µg/mL (≈ 400 µM) in [4]; 75 µg/mL (≈ 200 µM) in assay [5]; 37.5 µg/mL (≈ 100 µM) in assay [6]. In addition, the MIC in [7] turned out to be 37.5 µg/mL (≈ 100 µM); in [8], 75 µg/mL (≈ 200 µM); in assay [9] it was 150 µg/mL (≈ 400 µM).
